# Assay results pooled from the literature.
# Target: Bone morphogenetic protein receptor type-1B (BMPR1B, Homo sapiens, UniProt O00238)
Structure (SMILES),test,conditions,remaining binding [%]
N[C@@H]1CCN(c2nccc(-c3cnn4ncccc34)n2)C1,binding,1 µM,94
O=C(c1ccc(Nc2ncc(Cl)c(-c3cc4ccccc4s3)n2)cc1)N1CCC(N2CCCC2)CC1,"binding, competition with immobilised ligand",1 µM,62
COc1ncc2cc3ccccc3nc2c1C#N,"cell-free assay, competition with immobilised ligand",5 µM,89
COc1cnc(Nc2cccc(S(N)(=O)=O)c2)nc1N1CCN(c2ccccc2)C(=O)C1,"binding, competition with immobilised ligand",1 µM,100
Cc1cnn2ncc(-c3ccnc(N(C)C)n3)c2c1,binding,1 µM,67
COCCOc1nc(-c2ccc(Cl)nc2)nc2c1CN(C(=O)c1ncn3ccccc13)CC2,"cell-free assay, competition with immobilised ligand",0.1 µM,100
c1cncc(-c2cccc(Nc3nccc(NC4CCCCC4)n3)c2)c1,"binding, competition with immobilised ligand",10 µM,47
CN(CCCC(F)(F)F)c1nccc(-c2cnn3ncccc23)n1,binding,1 µM,93
CC1=C(C#N)C(c2ccc3c(c2)c(NC(=O)c2ccccc2C)nn3C)C(C#N)=C(C)N1,"cell-free assay, competition with immobilised ligand",1 µM,91
F[C@@H]1CCN(c2nccc(-c3cnn4ncccc34)n2)C1,binding,1 µM,72
O=C(Nc1c[nH]nc1C(=O)NC1CCNCC1)c1cc(F)cc(F)c1,"binding, competition with immobilised ligand",1 µM,84
COc1ccnn2ncc(-c3ccnc(N(C)C)n3)c12,binding,1 µM,51
C[C@@H]1CN(c2cc(-c3nn(C)c4ccc(OC5(C)CC5)cc34)ncn2)C[C@H](C)O1,"cell-free assay, competition with immobilised ligand",1 µM,77
O=C(c1ccc(Nc2ncc(Cl)c(-c3ccc(Cl)s3)n2)cc1)N1CCC(N2CCCC2)CC1,"binding, competition with immobilised ligand",1 µM,18
Cc1cc(C)c(-n2ccn3nc(-c4cccnc4)cc23)cc1NC(=O)c1cc(C#N)cc(S(F)(F)(F)(F)F)c1,"cell-free assay, competition with immobilised ligand",0.1 µM,72.3
Cc1cnc(Nc2ccc(C(=O)N3CCC(N4CCCC4)CC3)cc2)nc1-c1cc2ccccc2s1,"binding, competition with immobilised ligand",1 µM,26
CCCCN(CCCC)C(=O)CN1C[C@H](c2cc(OC)c3c(c2)OCO3)[C@@H](C(=O)O)[C@@H]1CC(C)(C)CCC,"cell-free assay, competition with immobilised ligand",1 µM,59
CN(C)c1ncc(F)c(-c2cnn3ncccc23)n1,binding,1 µM,64
CNC(=O)Nc1ccc2c(c1)[C@@]1(CC2)OC(=O)N(CC(=O)N(Cc2ccc(F)cc2)[C@@H](C)C(F)(F)F)C1=O,"cell-free assay, competition with immobilised ligand",1 µM,100
CNC(=O)[C@@H]1CC[C@@H](n2c(-c3ccc4cnccc4c3)nc3ccc(C(=O)NCc4cccc(C(N)=O)c4)cc32)C1,"binding, competition with immobilised ligand",1 µM,80
CCOC(=O)c1cc2cc(-c3cc(C(=O)NCc4ccc(C(=O)O)cc4)nn3C)ccc2[nH]1,"cell-free assay, competition with immobilised ligand",0.1 µM,96
CN(c1nccc(-c2cnn3ncccc23)n1)C1CC1,binding,1 µM,76
